Screens (PubChem BioAssay)
Arrestin-AP2 inh – inhibitors of beta-arrestin/AP2 binding, primary screen, biochemical, GPCR trafficking, flow cytometry; FITC-arrestin peptide / GST-AP2 beads; AP2 beta2 appendage carries R879A mutation; actives 0.31% (n = 340,000); inhibition, % at 10 µM; beta-arrestin 1 C-terminal peptide binding to AP2 beta2-adaptin appendage (human); AID 504490, 2011;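 active = inhibition above a set limit, near 3 SD of compounds lacking own fluorescence, cut at about 54% in these data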;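 also: plate controls were DMSO wells for no effect and 5 µM unlabelled arrestin peptide for full effect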
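Material – AP2 appendage R879A on GSH beads · Buffer or medium – PBS with 0.05% Tween 20 and 0.1% BSA · Probe or stimulus – fluorescein-tagged arrestin peptide at 50 nM final · Incubation – compound with beads 12 min RT, then probe 1 h RT · Detection – high-throughput flow cytometry of beads, ex 488, em 535 nm · Evaluation – percent response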
CaV13 ICDI inh – Primary screen for inhibitors of IQ motif and Ca2+-dependent inactivation inhibitor domain binding in CACNA1D, Förster resonance energy transfer in living cells, …; HEK cells, CFP/YFP FRET ICDI-IQ, plate reader, 10 min; percent FRET-ratio fall versus neutral wells; inhibition, % at 12.3 µM; actives 0.098% (n = 340,000); AID 743397;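 active = mean replicate inhibition of at least 30% and at least 1% of replicates passing that level; inconclusive = only one of the two criteria is met; inactive = neither criterion is met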;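 also: 0% = median of the neutral control wells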
ADAM10 inh – human ADAM10 inhibitors, primary screen, biochemical, QFRET, HTS; actives 0.62% (n = 370,000); inhibition, % at 7 µM; recombinant ADAM10, EDANS/DABCYL FRET peptide cleavage, 3 h;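 active = inhibition above a per-campaign cutoff equal to the mean of compounds falling between control-based bounds plus 3 SD, cut at about 20% in these data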;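 also: 0% = DMSO wells while the 100% control is not disclosed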
FAS TE block – FAS thioesterase domain inhibitors, primary screen, biochemical, fluorescence intensity, uHTS. recombinant FAS-TE, OMFH fluorogenic substrate, fluorescence endpoint. inhibition, % at 15 µM. Fatty acid synthase (Homo sapiens), P49327. actives 0.67% (n = 360,000);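 active = compounds whose normalised, plate-corrected inhibition of enzyme fluorescence in the single-dose primary screen is 50% or more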;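 also: 0% = DMSO with enzyme and 100% = substrate without enzyme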
ADAM17 inh – ADAM17 inhibitors, primary screen, biochemical, QFRET; recombinant ADAM17, EDANS/DABCYL FRET peptide cleavage; inhibition, % at 6.95 µM; actives 0.83% (n = 370,000);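 active = inhibition above the mean of compounds lying between control limits plus 3 SD, set per campaign, cut at about 8.5% in these data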;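 also: 0% = DMSO-only wells as the low control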
NRP1-CendR mod – modulators of CendR peptide binding to NRP-1, primary screen, biochemical, fluorescence polarization, uHTS. FAM-RPARPAR peptide binding to NRP-1. actives 0.85% (n = 360,000). AID 602438, 2012. inhibition, % at 25 µM;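 active = inhibition or corrected inhibition above about 18%, plus a signal ratio from 0.5 to 1.5, limit read from the data, passing the limit was not always enough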
ADAM10 confirm – human ADAM10 inhibitors, confirmation, biochemical, QFRET, triplicate; shares compounds with ADAM10 inh; ADAM10 QFRET peptide cleavage, EDANS fluorescence; inhibition, % at 6.95 µM; actives 1% (n = 2,100); AID 743208, 2013;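 active = inhibition above about 20% chosen separately for each screening run, limit read from the data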;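 also: 0% = DMSO wells and 100% = marimastat wells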
ADAM17 ctr – ADAM17 inhibitors, counter-screen for ADAM10 exosite inhibitor project, biochemical, QFRET, high throughput; shares compounds with ADAM10 inh; ADAM17 QFRET peptide cleavage, EDANS fluorescence; inhibition, % at 6.95 µM; actives 0.5% (n = 2,100); AID 743214, 2013;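 active = mean triplicate inhibition above the solvent-only control wells' mean plus 3 SD, cut at about 12% in these data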;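 also: 0% = DMSO wells and 100% = marimastat wells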
ADAM10 ctr – ADAM10 inhibitors, counter-screen for ADAM17 exosite inhibitor project, biochemical, FRET, human ADAM10; inhibition, % at 6.95 µM; shares compounds with ADAM17 inh; actives 47% (n = 2,900); recombinant ADAM10, EDANS/DABCYL FRET peptide cleavage, 3 h;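 active = mean inhibition over the triplicate runs exceeds the activity threshold set in the earlier primary screen, cut at about 20% in these data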;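 also: 0% = DMSO wells and 100% = marimastat wells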
ADAM17 confirm – ADAM17 inhibitors, hit retest, confirmation, biochemical, QFRET peptide cleavage; shares compounds with ADAM17 inh; recombinant ADAM17, EDANS/DABCYL QFRET peptide cleavage; inhibition, % at 6.95 µM; actives 65% (n = 2,900); AID 743257, 2014;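 active = mean inhibition across replicates above the hit cutoff set in the primary screen, cut at about 8.5% in these data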;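 also: 0% = DMSO wells and 100% = marimastat wells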
Active calls of the source: *; ? = inconclusive; / = no result shown. Compounds with a hit are over-represented: about 2.9% of the library has one in this group of screens.

SMILES	Arrestin-AP2 inh	CaV13 ICDI inh	ADAM10 inh	FAS TE block	ADAM17 inh	NRP1-CendR mod	ADAM10 confirm	ADAM17 ctr	ADAM10 ctr	ADAM17 confirm
C[C@H](CO)N1C[C@H](C)[C@@H](CN(C)S(=O)(=O)c2ccccc2)Oc2ccc(NC(=O)Nc3ccc(C(F)(F)F)cc3)cc2C1=O	-14.8	-3.8	33.3*	12.3	8.8*	9.9	8.5	2.0	40.2*	24.1*
Cc1ccc(S(=O)(=O)Nc2ccc(-c3nnc(SCc4ccccc4Cl)o3)cc2)cc1	1.3	-16.0	23.3*	41.1	9.6*	-8.7	11.3	2.7	33.6*	17.1*
COc1ccc(NC(=O)CN2CCCN(S(=O)(=O)c3ccc(F)cc3)CC2)cc1	-1.9	-7.5	-4.3	1.1	-4.8	0.4	/	/	/	/
NC(=O)[C@H]1CC2(CC(c3cccc(NC(=O)CC(c4ccccc4)c4ccccc4)c3)=NO2)CN1C(=O)CC(c1ccccc1)c1ccccc1 (some centres undefined)	12.2	-4.0	31.1*	46.4	16.3*	18.4	13.2	4.3	33.0*	18.6*
COC(=O)[C@]12C[C@H](CC(=O)NCC34CC5CC(CC(C5)C3)C4)C(=O)N(Cc3cccc4ccccc34)C1=C[C@H](COCc1ccccc1)O[C@@H]2C	/	/	-1.1	/	0.4	/	/	/	/	/
C(=C\c1ccccc1)/CN1CCN(C(c2ccccc2)c2nnnn2-c2ccc3c(c2)OCCO3)CC1 (centres undefined)	/	-5.6	29.4*	23.7	13.6*	9.3	5.1	1.5	19.8*	9.9*
COc1ccc(S[C@]2(C(=O)NC3CC3)CC(=O)N[C@@H]2c2ccc(OC)cc2)cc1	/	/	-10.3	/	-2.6	/	/	/	/	/
CCC(=O)N1CCN(c2ccccc2NC(=S)NC(=O)c2cccc([N+](=O)[O-])c2)CC1	12.2	-3.7	11.9	41.4	2.7	7.9	/	/	/	/
CC(C)C(NS(=O)(=O)c1c(Cl)cccc1Cl)C(=O)OCC(=O)c1c[nH]c2ccccc12 (centres undefined)	20.3	-18.5	28.1*	3.3	14.9*	-15.4	5.7	1.7	18.9	13.7*
Cc1ccc2c(c1)-n1c(nc3ccc(C)cc3c1=O)C(Cc1ccc(O)cc1)NC2=O (centres undefined)	/	-5.8	19.0	/	8.5	/	/	/	/	/
Cc1cccc(NS(=O)(=O)c2ccc(NS(=O)(=O)c3cccs3)cc2)c1	1.9	-19.1	3.1	-1.1	0.2	-13.5	/	/	/	/
Cc1cc2c(=O)[nH]c(N)nc2[nH]1	/	-3.5	-22.6	-8.3	0.9	-1.1	/	/	/	/
Cc1[nH]c2ccccc2c1C(=O)C(=O)N1CCN(c2cccc(Cl)c2)CC1	2.5	-1.9	24.1*	12.7	18.3*	7.2	1.5	0.2	25.4*	8.8*
COc1cccc(CN2CCN(Cc3cc4ccccc4o3)CC2CCO)c1 (centres undefined)	11.5	-3.5	-1.1	-1.2	-2.5	-3.4	/	/	/	/
C/C(=N\N=C(/N)SC1CC(=O)N(c2ccccc2)C1=O)c1cccs1 (centres undefined)	19.7	/	22.4*	-0.8	8.6*	-2.8	2.2	-0.1	14.6	12.4*
Cc1ccc(Oc2cc(NC(=O)CCCn3nc([N+](=O)[O-])cc3C)cc([N+](=O)[O-])c2)cc1	34.4	-2.7	22.7*	40.6	12.9*	1.9	6.4	2.7	31.7*	17.6*
Cc1ccc(S(=O)(=O)N2C3CCCCC3O[C@H]2CC(=O)c2ccccc2)cc1 (some centres undefined)	/	-10.8	0.2	/	1.1	-4.7	/	/	/	/
CCCN(CCC)S(=O)(=O)c1ccc(C(=O)Nc2nc3c(s2)CCc2ccccc2-3)cc1	30.2	-1.9	0.3	0.5	-0.3	2.3	/	/	/	/
Cc1cccc(N(C)c2cc(-c3ccc(F)cc3)nc3ccnn23)c1	/	-6.7	-49.0	6.0	-14.8	-0.9	/	/	/	/
NS(=O)(=O)c1ccc(NCc2cc(Cl)ccc2OCc2ccccc2F)cc1	10.3	-6.9	31.0*	24.2	14.3*	1.5	10.9	3.6	47.4*	21.1*
COc1ccc(-c2n[nH]c(C)c2-c2cnn(-c3ccccc3)c2)c(O)c1C	1.8	-4.0	31.6*	23.1	15.5*	4.9	11.6	4.6	27.2*	15.9*
CC1(C(=O)NS(=O)(=O)c2cccc(F)c2)CCN1C(=O)Cc1cccs1 (centres undefined)	/	-14.3	-26.8	-7.7	2.6	5.6	/	/	/	/
O=C1CCC[C@H]2CC3(CC[C@]24CCCN14)OCCO3	/	/	-4.3	/	-4.6	/	/	/	/	/
C#CCN(C[C@@H]1[C@@H](OC(=O)NC2CCCC2)[C@@H](OC(=O)NC2CCCC2)CN(C(=O)OC(C)C)N1C(=O)OC(C)C)S(=O)(=O)c1ccc(C)cc1	/	-13.0	32.5*	14.0	15.1*	-3.0	5.5	2.7	54.1*	21.2*
O=C(CSc1nnc(Cc2cccs2)n1-c1ccc(Cl)cc1)Nc1ccc(OCc2ccccc2)cc1	/	/	26.4*	/	13.9*	/	12.7	3.4	23.4*	15.7*
